Test results: ChEMBL document CHEMBL1154778, “Synthesis and biological evaluation of C-5 methyl substituted 4-arylthio and 4-aryloxy-3-Iodopyridin-2(1H)-one type anti-HIV agents” (J Med Chem, 2009)

Experiments:
[1] = tested on: Human immunodeficiency virus 1; test: Antiviral activity against HIV-1 LAI harboring wild type reverse transcriptase infected in human MT4 cells after 5 days by MTT assay; assay type: functional, organism-based; conditions: Human immunodeficiency virus 1, LAI, MT4, 120 h
Summary of the method: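 MT4 cells were kept in RPMI 1640 with 10% fetal calf serum and antibiotics at 37 °C, 5% CO2. A range of compound concentrations was incubated with HIV-1 LAI at 200 CCID50/well and 30000 MT4 cells/well for 5 days at 37 °C. Cell viability was read by MTT, and IC50 was the concentration giving 50% infection versus the drug-free control.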

[2] = Selectivity index, ratio of CC50 for human MT4 cells to IC50 for HIV-1 LAI harboring wild type reverse transcriptase infected in human MT4 cells; assay type: functional
Summary of the method: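 Cytotoxicity was measured in mock-infected MT4 cultures (30000 cells/well) given the same compound concentration range, run in parallel with the infected cultures for 5 days at 37 °C, 5% CO2, with MTT viability. CC50 was the concentration reducing viability by 50% versus the drug-free control. SI was CC50 divided by IC50 against HIV-1 LAI.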

[3] = tested on: Human immunodeficiency virus 1; test: Antiviral activity against HIV1 HXB2 harboring Y181C mutant reverse transcriptase infected in human MT4 cells after 5 days by MTT assay; assay type: functional, organism-based; conditions: Human immunodeficiency virus 1, HXB2, MT4, 120 h
Summary of the method: (§1)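 Mutant viruses were made by recombining the mutant PR-RT sequence into a PR-RT-deleted HIV-1 HXB2 proviral clone. MT4 cells were grown in RPMI 1640 with 10% FCS and antibiotics. Virus at 200 CCID50/well and 30000 cells/well were incubated with varied compound concentrations for 5 days at 37 °C, 5% CO2. MTT viability gave IC50, the concentration giving 50% infection versus the drug-free control.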

[4] = tested on: Human immunodeficiency virus 1; test: Antiviral activity against HIV1 HXB2 harboring Y188L mutant reverse transcriptase infected in human MT4 cells after 5 days by MTT assay; assay type: functional, organism-based; conditions: Human immunodeficiency virus 1, HXB2, MT4, 120 h; summary of the method: as §1
[5] = tested on: Human immunodeficiency virus 1; test: Antiviral activity against HIV1 HXB2 harboring K103N mutant reverse transcriptase infected in human MT4 cells after 5 days by MTT assay; assay type: functional, organism-based; conditions: Human immunodeficiency virus 1, HXB2, MT4, 120 h; summary of the method: as §1

Compound	IC50 [1]	Ratio CC50/IC50 [2]	IC50 [3]	IC50 [4]	IC50 [5]
Cc1cc(C)cc(Sc2c(Cn3cccc3C#N)c(C)[nH]c(=O)c2I)c1	1 nM	>31623	–	–	–
Cc1cc(C)cc(Oc2c(CSC3CCCC3)c(C)[nH]c(=O)c2I)c1	10 nM	>10000	100 nM	630 nM	31.6 nM
Cc1cc(C)cc(Oc2c(Cn3ccc(N)n3)c(C)[nH]c(=O)c2I)c1	7.9 nM	>12589	39.8 nM	125 nM	39.8 nM
COCC1CCN(Cc2c(C)[nH]c(=O)c(I)c2Sc2cc(C)cc(C)c2)CC1	5.01 nM	7943	630 nM	3160 nM	19.9 nM
Cc1cc(C)cc(Oc2c(CSCc3cccs3)c(C)[nH]c(=O)c2I)c1	2.51 nM	>39811	19.9 nM	39.8 nM	1 nM
Cc1cc(C)cc(Sc2c(Cn3cccc3)c(C)[nH]c(=O)c2I)c1	2.51 nM	19953	31.6 nM	158 nM	1 nM
Cc1cc(C)cc(Sc2c(CSCC(C)C)c(C)[nH]c(=O)c2I)c1	7.94 nM	>12589	199 nM	2510 nM	10 nM
Cc1cc(C)cc(Oc2c(Cn3ccnc3Br)c(C)[nH]c(=O)c2I)c1	7.9 nM	>3981	–	–	–
Cc1cc(C)cc(Sc2c(CNC=O)c(C)[nH]c(=O)c2I)c1	1.25 nM	>79433	31.6 nM	199 nM	1.25 nM
CNC(=O)CSCc1c(C)[nH]c(=O)c(I)c1Oc1cc(C)cc(C)c1	1.58 nM	>60096	19.9 nM	158 nM	3.98 nM
Cc1cc(C)cc(Sc2c(Cn3cncn3)c(C)[nH]c(=O)c2I)c1	1 nM	>25119	7.94 nM	125 nM	1 nM
Cc1cc(C)cc(Sc2c(CN(C)Cc3ccco3)c(C)[nH]c(=O)c2I)c1	6.3 nM	>15849	50.1 nM	794 nM	15.8 nM
Cc1cc(C)cc(Sc2c(CN3CCC(C(N)=O)CC3)c(C)[nH]c(=O)c2I)c1	5.01 nM	>19953	158 nM	1260 nM	10 nM
Cc1cc(C)cc(Sc2c(CN3CCOC(CN(C)C)C3)c(C)[nH]c(=O)c2I)c1 (configuration not stated)	5.01 nM	>5012	158 nM	1000 nM	–
Cc1cc(C)cc(Oc2c(Cn3cc(Br)cn3)c(C)[nH]c(=O)c2I)c1	7.94 nM	>12589	31.6 nM	100 nM	7.94 nM
Cc1cc(C)cc(Sc2c(CSCc3ccco3)c(C)[nH]c(=O)c2I)c1	6.3 nM	>12589	39.8 nM	1000 nM	5.01 nM
Cc1cc(C)cc(Sc2c(Cn3cnc(C)n3)c(C)[nH]c(=O)c2I)c1	0.79 nM	>125893	15.8 nM	100 nM	1.99 nM
Cc1cc(C)cc(Oc2c(CSCC(C)C)c(C)[nH]c(=O)c2I)c1	7.94 nM	>12589	50.1 nM	794 nM	25.1 nM
CCOCc1c(C)[nH]c(=O)c(I)c1Sc1cc(C)cc(C)c1	1.99 nM	50119	31.6 nM	251 nM	1.25 nM

Compound	IC50 [1]	Ratio CC50/IC50 [2]	IC50 [3]	IC50 [4]	IC50 [5]
Cc1cc(C)cc(Oc2c(COCc3ccsc3)c(C)[nH]c(=O)c2I)c1	5 nM	>19953	25.1 nM	100 nM	25.1 nM
Cc1cc(C)cc(Sc2c(Cn3nc(CC#N)nc3C)c(C)[nH]c(=O)c2I)c1	5.01 nM	>19953	39.8 nM	199 nM	25.1 nM
Cc1cc(C)cc(Oc2c(CN(C)Cc3ccco3)c(C)[nH]c(=O)c2I)c1	5.01 nM	12589	39.8 nM	251 nM	31.6 nM
Cc1cc(C)cc(Oc2c(CSCc3nccs3)c(C)[nH]c(=O)c2I)c1	7.94 nM	>12589	39.8 nM	2000 nM	25.1 nM
Cc1cc(C)cc(Oc2c(-n3ccnc3C#N)c(C)[nH]c(=O)c2I)c1	6.3 nM	>15848	39.8 nM	125 nM	12.5 nM
Cc1cc(C)cc(Sc2c(CSCCc3cnccn3)c(C)[nH]c(=O)c2I)c1	1.99 nM	>39811	31.6 nM	199 nM	5.01 nM
Cc1cc(C)cc(Oc2c(CN3CCN(C(=O)c4ccco4)CC3)c(C)[nH]c(=O)c2I)c1	10 nM	1585	125 nM	158 nM	25.1 nM
Cc1cc(C)cc(Sc2c(Cn3ccnn3)c(C)[nH]c(=O)c2I)c1	1.99 nM	>50119	10 nM	50.1 nM	1 nM
Cc1cc(C)cc(Oc2c(CSCc3cccc(C#N)c3)c(C)[nH]c(=O)c2I)c1	3.16 nM	19953	6.3 nM	794 nM	1.58 nM
Cc1cc(C)cc(Oc2c(CN3CCCC(C(N)=O)C3)c(C)[nH]c(=O)c2I)c1 (configuration not stated)	10 nM	>10000	–	–	–
Cc1cc(C)cc(Oc2c(Cn3cccn3)c(C)[nH]c(=O)c2I)c1	5.01 nM	>19952	31.6 nM	316 nM	6.3 nM
Cc1cc(C)cc(Oc2c(CSCc3ccccc3)c(C)[nH]c(=O)c2I)c1	6.3 nM	>15849	15.8 nM	31.6 nM	7.94 nM
Cc1cc(C)cc(Sc2c(Cn3nc(C)nc3C)c(C)[nH]c(=O)c2I)c1	3.16 nM	>31623	39.8 nM	158 nM	31.6 nM
Cc1cc(C)cc(Oc2c(Cn3ncc4ccccc43)c(C)[nH]c(=O)c2I)c1	7.9 nM	>3981	–	–	–
CCOC(=O)CSCc1c(C)[nH]c(=O)c(I)c1Oc1cc(C)cc(C)c1	10 nM	>10000	–	–	–
Cc1cc(C)cc(Sc2c(CN)c(C)[nH]c(=O)c2I)c1	19.9 nM	–	794 nM	> 10000 nM	158 nM
Cc1cc(C)cc(Sc2c(Cn3ccnc3C#N)c(C)[nH]c(=O)c2I)c1	1 nM	>31623	–	–	–
Cc1cc(C)cc(Sc2c(CN3CCN(C(=O)c4ccco4)CC3)c(C)[nH]c(=O)c2I)c1	10 nM	398	–	–	–
